Active and inactive are the calls of the source. The calls are words filed in the database; no cut-off is given here.
How the values were obtained:
[1] = system: Plasmodium falciparum; test: Antimalarial activity against Plasmodium falciparum isolate GB0006 assessed as reduction in parasitemia at 1 to 10 times EC50 supplemented with fresh medium containing compounds every 24 hrs for 72 hrs relative to control; type: functional
Summary of the method: (§1)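 Parasite reduction ratio setup: cryopreserved clinical isolates thawed and cultured at least one cycle (~48 h ± 2); new rings 0–3 h post-invasion taken as t = 0. […] 24 h arm: drug removed by two washes; 48 and 72 h arms: fresh drug every 24 h.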

[2] = Inhibition of recombinant full-length Plasmodium falciparum 3D7 CLK3 using ULight-labelled CFFKNIVTPRTPPPSQGK as substrate measured after 1 hr by TR-FRET assay
Summary of the method: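 Peptide substrate plus cold ATP with serially diluted inhibitor, 37 °C for 1 h. Stopped with 30 mM EDTA and Eu-anti-phospho antibody (3 nM), 1 h RT, read 665 nm emission. Normalised to no-kinase/no-inhibitor wells; three independent experiments in triplicate, mean ± SEM.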

[3] = system: Plasmodium falciparum; test: Antimalarial activity against Plasmodium falciparum isolate GB0020 assessed as reduction in parasitemia at 1 to 10 times EC50 supplemented with fresh medium containing compounds every 24 hrs for 72 hrs relative to control; type: functional, organism-based; summary of the method: as §1
[4] = system: Plasmodium falciparum; test: Antimalarial activity against Plasmodium falciparum isolate GB0026 assessed as reduction in parasitemia at 1 to 10 times EC50 supplemented with fresh medium containing compounds every 24 hrs for 72 hrs relative to control; type: functional, organism-based; summary of the method: as §1
[5] = system: Plasmodium falciparum; test: Antimalarial activity against Plasmodium falciparum isolate GB0087 assessed as reduction in parasitemia at 1 to 10 times EC50 supplemented with fresh medium containing compounds every 24 hrs for 72 hrs relative to control; type: functional; summary of the method: as §1
[6] = system: Plasmodium falciparum; test: Antimalarial activity against Plasmodium falciparum isolate GB0021 assessed as reduction in parasitemia at 1 to 10 times EC50 supplemented with fresh medium containing compounds every 24 hrs for 72 hrs relative to control; type: functional; summary of the method: as §1
[7] = system: Plasmodium falciparum; test: Antimalarial activity against Plasmodium falciparum isolate GB0048 assessed as reduction in parasitemia at 1 to 10 times EC50 supplemented with fresh medium containing compounds every 24 hrs for 72 hrs relative to control; type: functional; summary of the method: as §1
[8] = system: Plasmodium falciparum; test: Antimalarial activity against Plasmodium falciparum isolate GB0004 assessed as reduction in parasitemia at 1 to 10 times EC50 supplemented with fresh medium containing compounds every 24 hrs for 72 hrs relative to control; type: functional; summary of the method: as §1
[9] = Distribution coefficient, log D of the compound at pH 7.4 by HPLC method; type: physicochemical; conditions: octanol/water
[10] = system: Plasmodium falciparum; test: Antimalarial activity against Plasmodium falciparum isolate GB0071 assessed as reduction in parasitemia at 1 to 10 times EC50 supplemented with fresh medium containing compounds every 24 hrs for 72 hrs relative to control; type: functional; summary of the method: as §1
[11] = system: Plasmodium falciparum; test: Antimalarial activity against Plasmodium falciparum isolate GB002 assessed as reduction in parasitemia at 1 to 10 times EC50 supplemented with fresh medium containing compounds every 24 hrs for 72 hrs relative to control; type: functional, organism-based; summary of the method: as §1
[12] = system: Plasmodium falciparum; test: Antimalarial activity against chloroquine-sensitive synchronized ring stage of Plasmodium falciparum 3D7 incubated for 48 to 52 hrs by SYBR green 1 dye based assay; type: functional, organism-based
[13] = system: Plasmodium falciparum; test: Antimalarial activity against Plasmodium falciparum isolate GB0020 assessed as reduction in parasitemia at 1 to 10 times EC50 measured after 24 hrs relative to control; type: functional; set-up: scale not given: the % may be the effect or the level left; summary of the method: as §1
[14] = system: Plasmodium falciparum; test: Antimalarial activity against Plasmodium falciparum isolate GB0020 assessed as reduction in parasitemia at 10 times EC50 measured after 72 hrs; type: functional, organism-based; summary of the method: as §1
[15] = system: Plasmodium falciparum; test: Antimalarial activity against Plasmodium falciparum isolate GB002 assessed as reduction in parasitemia at 1 to 10 times EC50 measured after 24 hrs relative to control; type: functional; set-up: scale not given: the % may be the effect or the level left; summary of the method: as §1
[16] = system: Plasmodium falciparum; test: Antimalarial activity against Plasmodium falciparum isolate GB0026 assessed as reduction in parasitemia at 10 times EC50 measured after 72 hrs; type: functional, organism-based; summary of the method: as §1
[17] = system: Plasmodium falciparum; test: Antimalarial activity against Plasmodium falciparum isolate GB0026 assessed as reduction in parasitemia at 1 to 10 times EC50 measured after 24 hrs relative to control; type: functional; set-up: scale not given: the % may be the effect or the level left; summary of the method: as §1
[18] = system: Plasmodium falciparum; test: Antimalarial activity against Plasmodium falciparum isolate GB002 assessed as reduction in parasitemia at 10 times EC50 measured after 72 hrs; type: functional, organism-based; summary of the method: as §1

In the case of `CCN(CC)Cc1ccc(OC)c(-c2cc3c(-c4ccc(C(=O)O)c(C(C)C)c4)ccnc3[nH]2)c1`, the Activity [1] is reported as “Active”, the IC50 [2] is reported as 0.04 µM and the pIC50 [2] is reported as 7.4. For the same compound, the Activity [3] was “Active”, the Activity [4] was “Active” and the Activity [5] was “Active”. For the same compound, the Activity [6] was “Active”, the Activity [7] was “Active” and the Activity [8] was “Active”. For the same compound, the logD [9] was 0.93, the Activity [10] was “Active” and the Activity [11] was “Active”.
`COc1ccccc1-c1cc2c(-c3ccc(C(=O)O)c(C(C)C)c3)ccnc2[nH]1` gave an IC50 [2] of 0.079 µM, a pIC50 [2] of 7.1 and an EC50 ([12]; read-out: EC50) of 1.46 µM. It also gave an EC50 ([12]; read-out: pEC50 (converted)) of 1.58 µM and a logD [9] of 2.45.
For `CCc1nc(N)nc(N)c1-c1ccc(Cl)cc1` [PYRIMETHAMINE], the Activity [13] was 45%, the Activity [1] was “>=70%” and the Activity [14] was “inactive”. The Activity [15] was 64%, the Activity [16] was “inactive” and the EC50 ([12]; read-out: EC50) was 0.018 µM. The Activity [5] was “>=70%”, the Activity [6] was “>=70%” and the Activity [17] was 36%. For the same compound, the Activity [18] was “inactive”, the Activity [7] was “>=70%” and the Activity [10] was “>=70%”.
Work on `COc1ccc(CN2CCOCC2)cc1-c1cc2c(-c3ccc(C(=O)O)c(C(C)C)c3)ccnc2[nH]1` yielded an IC50 [2] of 0.009 µM and a pIC50 [2] of 8.
For `COc1ccc(CN)cc1-c1cc2c(-c3ccc(C(=O)O)c(C(C)C)c3)ccnc2[nH]1`, the IC50 [2] was 0.076 µM, the pIC50 [2] was 7.1 and the EC50 ([12]; read-out: EC50) was 2.8 µM. For the same compound, the EC50 ([12]; read-out: pEC50 (converted)) was 2.51 µM and the logD [9] was 0.61.
In the case of `CCN(CC)Cc1cccc(-c2cc3c(-c4ccc(C(=O)O)c(C(C)C)c4)ccnc3[nH]2)c1OC`, the IC50 [2] is reported as 0.017 µM, the pIC50 [2] is reported as 7.7 and the EC50 ([12]; read-out: EC50) is reported as 3.17 µM. For the same compound, the EC50 ([12]; read-out: pEC50 (converted)) was 2.51 µM and the logD [9] was 0.74.
Work on `CCN(CC)Cc1ccc(OC)c(-c2cc3c(-c4ccc(C(C)C)c(C(=O)O)c4)ccnc3[nH]2)c1` yielded an IC50 [2] of 1.39 µM and a pIC50 [2] of 4.9.
For `COc1ccc(CN2CCCC2)cc1-c1cc2c(-c3ccc(C(=O)O)c(C(C)C)c3)ccnc2[nH]1`, the IC50 [2] was 0.038 µM, the pIC50 [2] was 7.4 and the EC50 ([12]; read-out: EC50) was 0.382 µM. The logD [9] was 2.43.
Compound `CCN(CC)Cc1ccc(OC)c(-c2cc3c(-c4ccc(C(=O)O)c(C)c4)ccnc3[nH]2)c1` has an IC50 [2] of 0.024 µM, a pIC50 [2] of 7.6 and an EC50 ([12]; read-out: EC50) of 1.19 µM. It also gave an EC50 ([12]; read-out: pEC50 (converted)) of 2.51 µM and a logD [9] of 0.66.
Compound `CCN(CC)Cc1ccc(O)c(-c2cc3c(-c4ccc(C(=O)O)c(C(C)C)c4)ccnc3[nH]2)c1` has an IC50 [2] of 0.022 µM, a pIC50 [2] of 7.7 and an EC50 ([12]; read-out: EC50) of 3.53 µM. For the same compound, the logD [9] was 0.59.
With `CCN(CC)Cc1ccc(OC)c(-c2cc3c(-c4cccc(C(C)C)c4)ccnc3[nH]2)c1` the IC50 [2] was 1.3 µM, the pIC50 [2] was 6 and the logD [9] was 4.45.
For `CCN(CC)Cc1ccc(OC)c(-c2cc3c(-c4ccc(C(=O)O)cc4)ccnc3[nH]2)c1`, the IC50 [2] was 0.034 µM, the pIC50 [2] was 7.5 and the EC50 ([12]; read-out: EC50) was 3.27 µM. The logD [9] was 0.65.
`CCOC(=O)c1ccc(-c2ccnc3[nH]c(-c4cc(CN(CC)CC)ccc4OC)cc23)cc1C(C)C` gave an IC50 [2] of 0.39 µM, a pIC50 [2] of 6.4 and a logD [9] of 2.45.
`CCN(CC)Cc1cccc(-c2cc3c(-c4ccc(C(=O)O)c(C(C)C)c4)ccnc3[nH]2)c1` gave an IC50 [2] of 0.025 µM, a pIC50 [2] of 7.6 and an EC50 ([12]; read-out: EC50) of 0.309 µM. The logD [9] was 0.8.
For `COc1ccc(CN(C)C)cc1-c1cc2c(-c3ccc(C(=O)O)c(C(C)C)c3)ccnc2[nH]1`, the IC50 [2] was 0.029 µM, the pIC50 [2] was 7.5 and the EC50 ([12]; read-out: EC50) was 0.457 µM. It also gave a logD [9] of 0.85.
With `CCN(CC)Cc1ccc(OC)c(-c2cc3c(-c4ccc(-c5nnn[nH]5)c(C(C)C)c4)ccnc3[nH]2)c1` the IC50 [2] was 0.019 µM, the pIC50 [2] was 7.7 and the logD [9] was 0.93.
